Measurements: ChEMBL document CHEMBL4513216, “Probing the Open Global Health Chemical Diversity Library for Multistage-Active Starting Points for Next-Generation Antimalarials” (ACS Infect Dis, 2020)

experiment: Toxicity liver stage against HepG2, at 10uM; format: cell-based; set-up: test concentration 10 uM, cell line HepG2-A16-CD81EGFP; settings: human, HepG2-A16-CD81EGFP cells; read-out: INHIBITION
Summary of the method: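 Uninfected HepG2-A16-CD81EGFP cells, 3 × 10^3 per well, 1536-well, plated on prespotted compound at 10 μM final, parasite-free screening media added to match infected plates; puromycin 10 μM positive, DMSO 0.5% negative; run in parallel with 48 h PbLuc assay at 37 °C, 5% CO2; viability by CellTiter-Glo luminescence, normalized to controls.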

SMILES	cytotoxicity at 10 µM [%]
CCc1noc(C2CCCCN2C(=O)c2cc(C)on2)n1 (stereo unspecified)	5.67
COc1cc(NCc2cccnc2)c(-c2nn[nH]n2)cc1OC	7.88
CC(=O)N1CCC(c2ncc(C(=O)Nc3ccccc3)c(C)n2)CC1	5.91
Fc1ccccc1CN1CCC[C@@H](Cn2nnc(-c3cccs3)n2)C1	4.77
CCC(=O)N1CCCCC1c1nc(N(C)C)ncc1-c1cc(C)no1 (stereo unspecified)	5.69
CC(C)NC(=O)C1CCc2nnc(CNC(=O)c3ccc(Cl)cc3Cl)n21 (stereo unspecified)	5.84
COc1c(CNCCc2c[nH]c3ccccc23)c(C(C)C)nn1C	3.41
Cc1ccccc1CCCN1CCS(=O)(=O)CC1C (stereo unspecified)	1.57
CCc1nnc(CS(=O)(=O)c2ccc(C)c(C)c2)n1C	0.617
CN(CCCOc1ccc(F)cc1)S(=O)(=O)c1cnn(C)c1	-0.336
CC(NCc1ccc(OCC(N)=O)cc1)c1ccc2c(c1)CCCC2 (stereo unspecified)	-0.699
CNC(=O)CCNC(=O)c1cc(Br)c2c(c1)OCCO2	3.82
Cc1[nH]ncc1CCCNC(=O)Nc1ccc(S(C)(=O)=O)nc1	-3.71
Cc1nc(C)n(CC2CCCN2Cc2coc(-c3cccs3)n2)n1 (stereo unspecified)	-9.61
O=C(NCCc1ccccc1Cl)NCC1(O)CCSC1 (stereo unspecified)	-6.17
COc1ccnc(N2CCN(C(C)c3nc(C)no3)CC2)n1 (stereo unspecified)	-1.33
Cc1ccc(N2CCCN(C(=O)c3n[nH]c4c3CCC4)CC2)nn1	3.81
c1ccc(CCN2CC(n3cccn3)C2)nc1	-0.2
COc1cc(C)c(CNC(C)c2nc(C)cs2)cc1OC (stereo unspecified)	2.58
O=C(c1ccoc1)N1Cc2cnn(CC3CC3)c2C(COCC2CC2)C1 (stereo unspecified)	-6.98
CCOc1ccc(Cl)cc1C(C(=O)O)N1CCOCC1 (stereo unspecified)	-0.924
Cc1cccc2[nH]c(COCC(=O)N3CCCn4cncc4C3)nc12	2.03
CC(C)(C)c1ccc(-n2ncc3c2CCCC3N)cc1 (stereo unspecified)	-0.711

SMILES	cytotoxicity at 10 µM [%]
CCC(NC(=O)CCNC(=O)c1ccccc1F)c1cc(C)ccn1 (stereo unspecified)	-11.4
CCc1nnc(N2CCN(CCc3ccccc3)C(=O)C2)o1	-1.01
COc1cc(F)c(C(=O)NCc2cc(C)on2)c(F)c1	-0.376
Cc1cc(CC(C)NC2CCSCC2)[nH]n1 (stereo unspecified)	1.08
CCCn1ncc(C(=O)N(C)Cc2n[nH]c3c2CCC3)c1C	0.213
Cc1cc(F)ccc1OC1(C(=O)O)CCN(Cc2c[nH]cn2)CC1	1.18
Cc1ccc(S(=O)(=O)N2C[C@H](C3CC3)[C@@H](N)C2)cc1F	-3.25
Cn1ncc2c(N3CC(N4CCCCC4)C3)nc(-c3ccncc3)nc21	5.18
COc1ccc(C(C(=O)O)N(C)CCN2CCOCC2)c(C)c1 (stereo unspecified)	2.66
Cc1noc(CN(C)CC2(O)CCCN(CCC3CCCCC3)C2=O)n1 (stereo unspecified)	-3.73
O=C1N(CCO)CCCC12CCN(Cc1noc(C3CCCC3)n1)C2 (stereo unspecified)	-0.973
COc1cccc(S(=O)(=O)N2CCCCC2CCN2CCOCC2)c1 (stereo unspecified)	-5.31
CN(Cc1cc[nH]n1)C(=O)c1ccc2c(c1)nc(N1CC[C@H](O)C1)n2C	4.43
O=C(c1ccc(F)cc1F)N1C[C@@H](O)[C@H](N2CCOCC2)C1	-1.37
O=C1NCCN1C1CCN(CCOc2ccccc2Cl)CC1	-6.69
CCC(C)NC(=O)CCNC(=O)Nc1ccc(-n2cncn2)c(F)c1 (stereo unspecified)	-0.22
CCc1[nH]ncc1C(=O)N1CCCC(n2cccn2)C1 (stereo unspecified)	4.62
c1cnn(CC2CN(CC3CCCC3)CCO2)c1 (stereo unspecified)	-2.55
CC(C)COC(C)C(=O)NCc1cc(F)cc(F)c1 (stereo unspecified)	3.37
COCC1COCCC12CCN(Cc1nccs1)CC2 (stereo unspecified)	2.31
c1ccc(CN2CC[C@@H]3O[C@@H](COCC4CCOCC4)CC[C@@H]32)nc1	-1.98
Cc1nc(CN2CCO[C@@H]3CN(Cc4ccsc4)C[C@@H]3C2)cs1	2.99
COCCN1CCc2ncnc(NC(C)C)c2CC1	2.13
